# In the library only some 3.8% were active in any assay of this set; here they are far more common.
# HSP90 refold inh = HSP90 refolding inhibition in rabbit reticulocyte lysate; luciferase refolding luminescence, 3 h; inhibition, % at 5.6 µM; 290,000 compounds, 0.91% hits; AID 1789;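 active = inhibition above the screen-wide mean plus 3 SD, computed separately per campaign, cut at about 16% in these data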;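 note: 0% = DMSO wells and 100% = 60 µM geldanamycin wells; inhibitors lower the luminescence because luciferase stays unfolded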
# HSF1 inhib = HSF1 inhibition; NIH3T3-HGL HSE-luciferase, MG132-induced, luminescence 8 h; active compounds read low; activity change, negative = inhibition, % at 7.5 µM (by protocol); 300,000 compounds, 0.77% hits; AID 2098;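 active = more than half of replicate wells show activity change below -50%, luminescence cut by over half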;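 note: luciferase reports HSF-1 transcriptional activity via heat shock element; 0% = median of DMSO wells and -100% = zero luminescence signal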
# HSF-1 act = increases HSF-1 driven luciferase reporter signal | NIH3T3-HGL HSF-1 luciferase reporter, MG132, 8 h; 100% = twice DMSO control signal | activation, % at 9 µM | 300,000 compounds, 1.7% hits | AID 504408;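 active = mean replicate activation of at least 50% with a set share of replicates each reaching 50%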;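 note: 0% = median of the neutral control wells and 100% = twice that signal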
# HCV NS3 hel inh = inhibitors of Hepatitis C virus NS3 helicase; 290,000 compounds, 0.56% hits; inhibition, % at 10.9 µM; NS3 helicase DNA unwinding, Cy5 molecular beacon fluorescence;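 active = inhibition above the mean of all tested compounds plus 3 SD, set per campaign, cut at about 35% in these data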;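 note: 0% = DMSO wells and 100% = thioflavine S control wells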
#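 Control set: DMSO versus 110 µM thioflavine S; Material: NS3 helicase fragment of HCV; Measured by: Cy5 fluorescence at 0 and 60 min, beacon hairpin quenching; Read-out basis: percent inhibition from t60/t0 fluorescence ratio; Times: reaction time 60 min, 25 °C; Repeats: single replicate; Compound dosing: single dose, 10.9 µM nominal final, DMSO 0.8% final.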
# Hep lipid drop = hepatic lipid droplet formation modulation | AML12 mouse hepatocytes, oleate lipid droplets, BODIPY imaging | inhibition, % at 6.5 µM | 240,000 compounds, 0.4% hits;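 active = lipid droplet intensity inhibited by at least 50%, with more than 500 cells counted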
#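 Assay system: AML12 hepatocytes (mouse) / Also added: 100 µM oleic acid challenge / Times: overnight treatment with compound plus oleate / Detection: high-content imaging of BODIPY-stained droplets and DAPI nuclei / Evaluation: % inhibition of lipid droplet signal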
# HSP90 confirm = HSP90 inhibition, confirmation assay. shares compounds with HSP90 refold inh. rabbit reticulocyte lysate, luciferase refolding luminescence, 3 h. inhibition, % at 5.9 µM. 2,300 compounds, 64% hits. AID 1846; in the data active = inhibition above about 18%;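 note: 0% = vehicle wells and 100% = reference inhibitor wells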
# FLuc counter = blocks native firefly luciferase in HSP90 counter-screen | shares compounds with HSP90 refold inh | purified native firefly luciferase, luminescence | inhibition, % at 5.9 µM | AID 1847 | 2,300 compounds, 48% hits;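 active = inhibition above the mean inhibition of all tested sample wells plus 3 SD, cut at about 10% in these data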;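 note: 0% = DMSO with luciferase and 100% = wells lacking luciferase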
# Target sequence (P08659 whole entry, looked up): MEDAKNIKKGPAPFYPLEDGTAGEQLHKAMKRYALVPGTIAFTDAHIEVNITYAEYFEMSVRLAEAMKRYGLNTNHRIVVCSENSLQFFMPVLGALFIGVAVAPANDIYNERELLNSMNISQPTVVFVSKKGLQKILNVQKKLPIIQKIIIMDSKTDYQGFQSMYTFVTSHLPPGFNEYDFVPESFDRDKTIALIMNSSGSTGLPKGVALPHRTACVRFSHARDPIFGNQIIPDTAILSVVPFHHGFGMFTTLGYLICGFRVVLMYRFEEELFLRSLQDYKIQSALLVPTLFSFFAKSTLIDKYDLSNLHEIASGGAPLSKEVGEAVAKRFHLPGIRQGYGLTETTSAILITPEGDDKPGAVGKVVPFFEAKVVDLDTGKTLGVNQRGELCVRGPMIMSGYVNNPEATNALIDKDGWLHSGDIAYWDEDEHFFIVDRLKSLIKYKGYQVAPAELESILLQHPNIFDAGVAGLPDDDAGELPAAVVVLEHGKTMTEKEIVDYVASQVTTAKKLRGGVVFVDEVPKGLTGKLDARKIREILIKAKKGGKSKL
# Active calls of the source: *; · = not tested or not shown.
SMILES,HSP90 refold inh,HSF1 inhib,HSF-1 act,HCV NS3 hel inh,Hep lipid drop,HSP90 confirm,FLuc counter
Clc1ccc(-n2ncc3c(NCCN4CCOCC4)ncnc32)cc1,44*,-54*,-58,-12,-5,50*,42*
CC1CN(C(=O)c2ccc(NS(=O)(=O)c3ccc(C(C)(C)C)cc3)cc2)CC(C)O1 (centres undefined),6,-2,7,-5,0,·,·
CCC(C)NC(=O)CSc1nc2c(sc(=S)n2Cc2ccco2)c(=O)n1-c1ccccc1 (centres undefined),-1,-5,16,7,15,·,·
Fc1ccc(C2CC(c3ccco3)=NN2c2ccccc2)cc1 (centres undefined),1,1,-13,4,·,·,·
Cc1cc(C(=O)N/N=C/c2ccc3ccccc3c2)n[nH]1,36*,·,·,5,4,-10,-27
CC(C)(C)c1cnnn1-c1ccc(C=O)cc1,-5,10,8,2,-2,·,·
O=C(Nc1ccc2c(c1)OCCO2)Nc1ccc2c(c1)OCO2,19*,15,27,3,14,41*,30*
Nc1ccc2nc(-c3ccccc3)[nH]c2c1,-5,21,33,-38,·,·,·
CCOc1ccc(NC(=O)C2CCCN(c3cnccn3)C2)cc1 (centres undefined),8,22,-4,1,-16,·,·
C[C@H]1[C@@H](OC(=O)CCC(=O)O)O[C@@H]2OC3(C)CC[C@H]4[C@H](C)CC[C@@H]1[C@@]24OO3,·,-4,-4,·,·,·,·
COc1cccc(-c2nc(-c3ccccc3)no2)c1,-6,-2,20,-2,2,·,·
CCCc1nnc(NC(=O)CCC(=O)N2CCN(Cc3cc(F)ccc3OC)CC2)s1,-6,0,2,-4,12,·,·
CC(=O)NN1C(=O)c2ccc3c4c(ccc(c24)C1=O)C(=O)N(NC(C)=O)C3=O,45*,-24,-41,8,-6,30*,-2
Cc1n[nH]c(=O)n1-c1ccc(C(C)(C)C)cc1,-1,-3,-7,-8,-15,·,·
COc1ccc(OC)c(/C(C)=N/Nc2ccc(C(=O)O)cc2)c1,36*,3,6,-8,-4,25*,33*
COc1cccc2cc(-c3nc4ccccc4o3)c(=O)oc12,19*,14,6,1,-16,18*,2
O=[N+]([O-])c1ccc(-c2ccc(C=Nc3cccc4ccccc34)o2)cc1,18*,1,11,19,5,0,-8
Cc1ccc(/C=C/c2nc3ccccc3s2)s1,46*,-75*,-76,1,1,80*,74*
CC(=O)c1ccc(N=Nc2ccc(N(C)C)cc2)cc1,5,-14,-17,-2,16,·,·
Cc1ccccc1NS(=O)(=O)c1ccc(F)cc1,2,3,-1,-1,-2,·,·
COc1cc(C2NC(=O)NC(C)=C2C(=O)OCC2CCCO2)cc(OC)c1OC (centres undefined),4,-2,8,-2,5,·,·
COc1ccc(C(Nc2cc(C)ccn2)c2ccc3ccc(C)nc3c2O)cc1 (centres undefined),-6,-43,-60,-9,-1,·,·
Cc1ccc(C)c(NC(=O)C2CCCN(c3cnccn3)C2)c1 (centres undefined),-3,3,6,-10,-14,·,·
CN(C)c1ccc(C2Nc3cccc4cccc(c34)N2)cc1,42*,-23,-24,-5,·,37*,-3
C(#Cc1ccccc1)C[N+]1(CC#Cc2ccccc2)CCCCC1,0,-10,-13,-29,-19,·,·
SMILES,HSP90 refold inh,HSF1 inhib,HSF-1 act,HCV NS3 hel inh,Hep lipid drop,HSP90 confirm,FLuc counter
Cc1ccc(C2/C(=C(/O)c3cnn(-c4ccccc4)c3C)C(=O)C(=O)N2CCN2CCOCC2)o1 (centres undefined),21*,-8,-7,0,3,16,5
O=S(=O)(Nc1ccc2ccccc2n1)c1ccc2c(c1)CCO2,-2,-11,5,-9,-5,·,·
Cc1ccc(NC(=O)Nc2ccc3c(c2)nc(C)n3C)cc1,7,0,15,-5,16,·,·
N#CCCSc1ncnc2c1oc1ccccc12,26*,-11,-2,1,·,-11,-20
Nc1cccc(-c2cc3ccccc3oc2=O)c1,44*,-5,-2,0,-3,35*,-16
O=C(NC1CC1)c1ccc(-c2nc3ccccc3s2)s1,76*,-39,-46,-7,·,80*,77*
Cc1nc(N2CCN(S(=O)(=O)c3ccc(Br)cc3)CC2)c2c(C)c(C)sc2n1,2,10,2,4,-3,·,·
Cc1ccc(S(=O)(=O)/N=C2/C=C(C3C(=O)CC(C)(C)CC3=O)C(=O)c3ccccc32)cc1,15,21,42,9,-1,·,·
CC(C)C(=O)N(Cc1cc(=O)[nH]c2ccccc12)c1ccccc1,81*,2,8,-8,·,-7,-7
O=C(O)c1ccc(NS(=O)(=O)c2cccc(S(=O)(=O)c3ccc(Cl)c(Cl)c3)c2)cc1,-2,-2,-7,9,2,·,·
O=C(Nc1ccc(NC(=O)C2CC2)cn1)c1ccccc1,17*,6,37,4,-2,39*,21*
c1ccc(C2CSc3ccccc3N2)cc1 (centres undefined),38*,9,24,13,18,-1,-17
Cc1csc(NC(=O)C2COc3ccccc3O2)n1 (centres undefined),46*,16,39,5,-1,63*,56*
COc1cc(/C=C/c2nc3ccc([N+](=O)[O-])cc3s2)ccc1OCC(=O)O,-2,5,3,5,23,·,·
O=[N+]([O-])c1cccnc1NCCc1ccccc1,-1,27,45,-7,-5,·,·
CCc1ccc(C2=NN(C(=O)OC)C(O)(C(F)(F)F)C2)cc1 (centres undefined),40*,4,24,2,·,64*,49*
CC(=O)N1c2ccc(S(=O)(=O)N(C)CC(=O)Nc3cccc(C)c3)cc2CC1C (centres undefined),-4,0,17,1,-11,·,·
O=C(c1cc(F)c(F)cc1Cl)N1CCN(CCc2ccccc2)CC1,38*,-4,-2,4,-3,-1,-6
O=S(=O)(O)c1cccc(N=Nc2c(O)ccc3ccccc23)c1,33*,1,-20,17,17,34*,0
C[C@@H](C(=O)Nc1ccc2c(c1)OCCO2)n1c(=O)[nH]c2ccccc2c1=O,54*,-77*,-81,-5,0,66*,69*
CCOC(=O)Cn1nc(C)n(-c2ccc(C(C)(C)C)cc2)c1=O,17*,-7,4,-1,·,3,-4
COC(=O)c1ccc(CN2CCN(C3CCCC3)C(CCO)C2)cc1 (centres undefined),0,-2,9,4,-1,·,·
Cc1ccc2nc(-c3ccc(O)c(O)c3)cn2c1,30*,11,21,-2,-2,41*,9.7*
CCN(c1ccccc1)S(=O)(=O)c1ccc(OC)c(NC(=O)C2CC(=O)N(Cc3ccccc3)C2)c1 (centres undefined),6,-1,27,0,-39,·,·

# Assay outcomes from PubChem.
